# Tests used:
# Plasmodium falciparum [1] = test: ST_JUDE: Plasmodium falciparum 3D7 EC50 (uM) as measured by SYBR green dye; format: functional, organism-based
# Plasmodium falciparum [2] = test: ST_JUDE: Plasmodium falciparum K1 EC50 (uM) as measured by SYBR green dye; format: functional, organism-based
# Plasmodium falciparum [3] = test: ST_JUDE: Cytotoxicity against Plasmodium falciparum 3D7; format: functional, organism-based
# In short: (§1)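 Asexual P. falciparum grown in human erythrocytes, exposed to compounds for 72 h, and growth read as the DNA quantity in treated versus control cultures. Dose-response run at 12 concentrations from 10 μM to 5 nM.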
# Plasmodium falciparum [4] = test: ST_JUDE: Cytotoxicity against Plasmodium falciparum K1; format: functional, organism-based; in short: as §1
# Plasmodium falciparum [5] = test: ST_JUDE: Cytotoxicity against Plasmodium falciparum V1/S; format: functional, organism-based
# Toxoplasma gondii = test: ST_JUDE: Growth inhibition of to Toxoplasma gondii, in human U-2OS cells, as measured by luciferase.; format: functional, organism-based; conditions: RH, U2OS
# In short: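 T. gondii parasites engineered to express luciferase; drug sensitivity read by luminescence.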
# Trypanosoma brucei = test: ST_JUDE: Cytotoxicity using luciferase to measure ATP as an indicator of the viability of Trypanosoma brucei; format: functional, organism-based
# Leishmania major = test: ST_JUDE: Cytotoxicity using Alamar Blue to measure viability of Leishmania major; format: functional, organism-based
# In short: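 L. major promastigotes; drug susceptibility read with Alamar Blue.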
# [6] = ST_JUDE: Cytotoxicity using luciferase to measure ATP as an indicator of the viability of human foreskin fibroblast cells (BJ); format: toxicity, cell-based
# [7] = ST_JUDE: Cytotoxicity using luciferase to measure ATP as an indicator of the viability of human epithelial hepatocellular carcinoma cells (HepG2); format: toxicity, cell-based
# [8] = ST_JUDE: Cytotoxicity using luciferase to measure ATP as an indicator of the viability of human epithelial embryonic kidney cells (HEK293); format: toxicity, cell-based
# [9] = ST_JUDE: Cytotoxicity using luciferase to measure ATP as an indicator of the viability of human Burkitt''s lymphoma lymphoblast cells (Raji); format: toxicity, cell-based
# Plasmodium falciparum [10] = test: ST_JUDE: Cytotoxicity against Plasmodium falciparum Dd2; format: functional, organism-based
# Plasmodium falciparum [11] = test: ST_JUDE: Cytotoxicity against Plasmodium falciparum W2; format: functional, organism-based
# Plasmodium falciparum [12] = test: ST_JUDE: Cytotoxicity against Plasmodium falciparum SB-A6; format: functional, organism-based
# Plasmodium falciparum [13] = test: ST_JUDE: Cytotoxicity against Plasmodium falciparum D10 transfected with yeast DHOD; format: functional, organism-based
Structure (SMILES),EC50 (Plasmodium falciparum [1]) [µM],EC50 (Plasmodium falciparum [2]) [µM],EC50 (Plasmodium falciparum [3]) [µM],EC50 (Plasmodium falciparum [4]) [µM],EC50 (Plasmodium falciparum [5]) [µM],EC50 (Toxoplasma gondii) [µM],EC50 (Trypanosoma brucei) [µM],EC50 (Leishmania major) [µM],EC50 [6] [µM],EC50 [7] [µM],EC50 [8] [µM],EC50 [9] [µM],EC50 (Plasmodium falciparum [10]) [µM],EC50 (Plasmodium falciparum [11]) [µM],EC50 (Plasmodium falciparum [12]) [µM],EC50 (Plasmodium falciparum [13]) [µM]
C[n+]1ccccc1/C=C/c1ccc([N+](=O)[O-])cc1,1.41,1.42,0.804,0.745,0.858,> 18.5,> 32.4,> 14.5,> 33.8,> 33.8,> 33.8,> 33.8,1.04,4.23,1.08,0.899
CC(C)(C)c1ccc(S(=O)(=O)NC2=C/C(=N\c3ccc(O)cc3)C(=O)c3ccccc32)cc1,1.08,0.579,0.6,0.326,0.687,> 18,0.669,> 14,4.62,2.18,7.99,4.07,1.03,0.385,0.304,0.244
COc1ccccc1C1CC2=NC(C)=C(C(=O)OC(C)C)C(c3ccc(Cl)cc3)C2=C(O)C1 (stereo not given),1.28,0.688,1.01,0.641,0.846,> 16.4,0.68,> 12.8,> 29.9,> 29.9,> 29.9,> 29.9,1.1,> 7.68,0.753,0.779
Cc1ccc(C)c(N2CCN(Cc3cc(Br)ccc3O)CC2)c1,0.395,0.178,0.531,0.206,0.297,> 19.5,28.3,> 15.3,> 35.6,> 35.6,> 35.6,> 35.6,0.427,0.571,0.716,0.579
CCCCOc1ccc(N(C(C)=O)C2=C(N3CCOCC3)C(=O)c3ccccc3C2=O)cc1,0.0989,0.0956,0.0708,0.066,0.0364,> 17.1,4.01,> 13.4,> 31.2,3.89,10.9,3.82,0.488,0.93,0.0289,0.0212
CCN(C(C)=O)C1=C(N2CCOCC2)C(=O)c2ccccc2C1=O,0.348,0.692,0.431,0.439,0.514,3.21,5.67,> 13.9,8.99,3.2,> 32.5,2.73,0.38,> 8.34,0.611,0.467
CN1/C(=C/c2cccc[n+]2C)Sc2ccccc21,0.54,0.389,0.567,0.605,0.503,> 15.5,3.95,0.108,> 28.3,> 28.3,> 28.3,4.05,0.771,0.495,0.681,0.879
CCOc1cc(C2CC(=O)NC3=C2C(=O)CC(c2ccc(OC)cc2)C3)cc(Cl)c1O (stereo not given),0.525,0.84,0.976,1.04,1.18,> 24.3,> 42.6,> 19,> 44.4,> 44.4,> 44.4,> 44.4,1.31,0.637,1.23,1.16
CCN(CC)c1ccc(/C=C/c2ccc3ccc(OC)cc3[n+]2CC)cc1,1.13,0.803,0.422,0.419,0.413,4.17,0.441,0.0024,> 16.8,1.92,> 16.8,0.484,0.229,0.304,0.449,0.308
COc1ccc(NC(=O)C2c3ccccc3C(=O)N(CC(C)C)C2c2cccs2)cc1 (stereo not given),0.102,0.12,0.217,0.196,0.416,> 26.1,7.55,> 20.4,> 47.7,> 47.7,> 47.7,> 47.7,0.255,> 12.3,0.369,0.329

# From ChEMBL document CHEMBL1154198, “Chemical genetics of Plasmodium falciparum” (Nature, 2010)
